ChEMBL document CHEMBL1131323, “Inhibition of membrane-type 1 matrix metalloproteinase by hydroxamate inhibitors: an examination of the subsite pocket” (J Med Chem, 1998)

Assays:
[1] = biological target: Matrix metalloproteinase-14 (Homo sapiens, UniProt P50281); assay: Activity against deletion mutant of MT1-MMP lacking the transmembrane domain (deltaMT1)
Stromelysin-1 = Stromelysin-1 (Homo sapiens, UniProt P08254); assay: Activity against Matrix metalloprotease-3 (MMP-3).
In short: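 MMP-3 purified from human fibroblast culture medium, used at 0.3 U/mL. Substrate was radiolabeled proteoglycan entrapped in polyacrylamide particles (3.5 mg dry beads). IC50 values read from dose-dependent inhibition curves.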

Interstitial collagenase = biological target: T1, Interstitial collagenase (Homo sapiens, UniProt P03956); assay: Activity against Matrix metalloprotease-1 (MMP-1).
T1 sequence (P03956 whole entry): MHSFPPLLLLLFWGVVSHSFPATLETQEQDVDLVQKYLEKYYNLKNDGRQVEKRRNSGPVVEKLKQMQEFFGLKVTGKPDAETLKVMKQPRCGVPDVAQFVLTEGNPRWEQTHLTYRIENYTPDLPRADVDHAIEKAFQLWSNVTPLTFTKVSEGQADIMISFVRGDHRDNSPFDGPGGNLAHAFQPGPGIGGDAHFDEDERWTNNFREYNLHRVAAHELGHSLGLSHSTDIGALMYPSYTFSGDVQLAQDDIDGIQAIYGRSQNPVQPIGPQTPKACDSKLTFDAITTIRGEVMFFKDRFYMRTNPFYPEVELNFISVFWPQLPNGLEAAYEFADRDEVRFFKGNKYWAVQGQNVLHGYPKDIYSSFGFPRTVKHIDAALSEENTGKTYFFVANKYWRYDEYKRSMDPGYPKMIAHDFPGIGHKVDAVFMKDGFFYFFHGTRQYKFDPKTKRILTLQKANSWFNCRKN

[2] = biological target: Matrix metalloproteinase-9 (Homo sapiens, UniProt P14780); assay: Activity against Matrix metalloprotease-9 (MMP-9).
[3] = biological target: 72 kDa type IV collagenase (Homo sapiens, UniProt P08253); assay: Activity against Matrix metalloprotease-2 (MMP-2).
72 kDa type IV collagenase, sequence (P08253 whole entry): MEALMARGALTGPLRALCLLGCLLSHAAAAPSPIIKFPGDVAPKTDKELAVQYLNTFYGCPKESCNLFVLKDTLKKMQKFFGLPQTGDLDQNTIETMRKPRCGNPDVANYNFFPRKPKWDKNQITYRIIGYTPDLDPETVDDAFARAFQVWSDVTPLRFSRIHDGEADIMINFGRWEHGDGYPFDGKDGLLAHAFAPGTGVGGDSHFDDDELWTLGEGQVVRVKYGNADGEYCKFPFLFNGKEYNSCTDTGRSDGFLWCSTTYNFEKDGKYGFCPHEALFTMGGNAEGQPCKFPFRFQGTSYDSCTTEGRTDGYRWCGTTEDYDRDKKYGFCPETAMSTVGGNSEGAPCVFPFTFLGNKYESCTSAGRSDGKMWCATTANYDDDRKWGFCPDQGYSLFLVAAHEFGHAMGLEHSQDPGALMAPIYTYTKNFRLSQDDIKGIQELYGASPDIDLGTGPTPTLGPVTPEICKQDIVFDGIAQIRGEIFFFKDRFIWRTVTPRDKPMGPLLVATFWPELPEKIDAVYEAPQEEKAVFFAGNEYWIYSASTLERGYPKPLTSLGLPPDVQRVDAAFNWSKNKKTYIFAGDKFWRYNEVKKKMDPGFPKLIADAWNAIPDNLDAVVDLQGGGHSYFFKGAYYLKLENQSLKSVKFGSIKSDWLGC

Matrix metalloproteinase-9, sequence (P14780 whole entry): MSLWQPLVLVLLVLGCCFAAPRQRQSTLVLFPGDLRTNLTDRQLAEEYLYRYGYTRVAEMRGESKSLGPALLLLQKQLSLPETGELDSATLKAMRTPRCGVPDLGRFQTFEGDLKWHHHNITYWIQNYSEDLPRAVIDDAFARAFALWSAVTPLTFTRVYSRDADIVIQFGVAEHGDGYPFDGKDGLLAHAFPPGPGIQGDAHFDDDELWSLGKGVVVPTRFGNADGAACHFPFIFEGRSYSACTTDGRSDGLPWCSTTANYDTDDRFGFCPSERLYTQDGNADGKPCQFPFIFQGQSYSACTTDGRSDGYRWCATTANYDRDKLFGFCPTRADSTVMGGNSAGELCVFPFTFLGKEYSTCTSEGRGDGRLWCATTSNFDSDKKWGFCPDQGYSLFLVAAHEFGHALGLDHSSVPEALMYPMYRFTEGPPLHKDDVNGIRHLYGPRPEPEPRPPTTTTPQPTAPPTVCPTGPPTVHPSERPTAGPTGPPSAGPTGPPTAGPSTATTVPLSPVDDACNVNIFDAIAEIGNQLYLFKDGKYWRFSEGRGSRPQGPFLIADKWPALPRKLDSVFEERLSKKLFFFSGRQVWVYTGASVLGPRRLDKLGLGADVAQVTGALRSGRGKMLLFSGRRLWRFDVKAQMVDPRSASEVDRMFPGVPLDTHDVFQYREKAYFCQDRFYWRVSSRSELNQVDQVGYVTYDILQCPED
Stromelysin-1, sequence (P08254 whole entry): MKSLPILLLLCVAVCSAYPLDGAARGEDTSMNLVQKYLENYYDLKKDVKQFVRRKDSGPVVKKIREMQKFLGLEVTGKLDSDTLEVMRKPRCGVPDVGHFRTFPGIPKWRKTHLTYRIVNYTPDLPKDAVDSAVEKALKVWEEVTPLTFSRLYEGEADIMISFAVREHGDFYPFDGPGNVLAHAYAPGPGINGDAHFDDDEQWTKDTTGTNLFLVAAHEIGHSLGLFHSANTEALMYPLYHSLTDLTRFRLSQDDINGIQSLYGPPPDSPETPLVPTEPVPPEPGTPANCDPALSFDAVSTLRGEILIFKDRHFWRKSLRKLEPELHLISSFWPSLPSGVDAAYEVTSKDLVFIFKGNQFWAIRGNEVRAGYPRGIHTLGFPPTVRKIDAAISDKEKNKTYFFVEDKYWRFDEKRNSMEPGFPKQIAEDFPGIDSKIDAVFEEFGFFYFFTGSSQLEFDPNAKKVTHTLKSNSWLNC

| Structure (SMILES) | IC50 [1] | IC50 (Stromelysin-1) | IC50 (Interstitial collagenase) | IC50 [2] | IC50 [3] |
| --- | --- | --- | --- | --- | --- |
| CNC(=O)[C@@H](NC(=O)[C@H](CC(C)C)[C@H](CN1CCOCC1)C(=O)NO)c1ccccc1 | 72 nM | 61 nM | 3.5 nM | 45 nM | – |
| CNC(=O)[C@@H](NC(=O)[C@H](CCc1ccccc1)CC(=O)NO)c1ccccc1 | 105 nM | 17 nM | 92 nM | 11 nM | 46.3 nM |
| CNC(=O)[C@@H](NC(=O)[C@H](CC(C)C)[C@H](C)C(=O)NO)c1ccccc1 | 56 nM | 1.9 nM | 3 nM | 3.9 nM | 7.5 nM |
| CNC(=O)[C@@H](NC(=O)[C@@H](CC(=O)NO)CC(C)C)c1ccccc1 | 19.3 nM | 4.4 nM | 15 nM | 14 nM | 42.5 nM |
| CNC(=O)[C@@H](NC(=O)[C@H](CC(C)C)[C@H](C)C(=O)NO)C1CCCCC1 | 13 nM | – | 2.9 nM | 0.9 nM | – |
| CNC(=O)[C@H](Cc1c[nH]c2ccccc12)NC(=O)[C@@H](CC(=O)NO)CC(C)C [ILOMASTAT] | 13.4 nM | 1.9 nM | – | – | – |
| CNC(=O)[C@@H](NC(=O)[C@H](CCCc1ccccc1)CC(=O)NO)c1ccccc1 | 8.5 nM | 9.6 nM | 89 nM | 3.3 nM | 3.2 nM |
| CNC(=O)[C@H](Cc1ccccc1)NC(=O)[C@H](CC(C)C)[C@H](CSc1cccs1)C(=O)NO [BATIMASTAT] | 3 nM | – | – | 0.2 nM | – |
| CCCCCCCCC[C@H](CC(=O)NO)C(=O)N[C@H](C(=O)NC)c1ccccc1 | 17.6 nM | 100 nM | 90 nM | 0.2 nM | 1.6 nM |

Now those with a lower IC50 [1], led by results:

| IC50 [1] | IC50 (Stromelysin-1) | IC50 (Interstitial collagenase) | IC50 [2] | IC50 [3] | Structure (SMILES) |
| --- | --- | --- | --- | --- | --- |
| 2.5 nM | – | 93 nM | 2.8 nM | – | CNC(=O)[C@@H](NC(=O)[C@H](CCCc1ccccc1)CC(=O)NO)C(C)C |
| 2.3 nM | 2.3 nM | 5.4 nM | 5 nM | 8.4 nM | CNC(=O)[C@@H](NC(=O)[C@@H](CC(=O)NO)CC(C)C)C1CCCCC1 |
| 2.08 nM | 0.6 nM | 0.3 nM | 0.3 nM | 0.3 nM | CNC(=O)[C@H](Cc1cccc2c1CCCC2)NC(=O)[C@H](CC(C)C)[C@H](C)C(=O)NO |
| 1.9 nM | – | 3 nM | 12 nM | 7.4 nM | CNC(=O)[C@@H](NC(=O)[C@@H](CC(=O)NO)CC(C)C)C(C)(C)C [RO-319790] |
| 1.9 nM | – | – | 1.3 nM | – | CNC(=O)[C@@H](NC(=O)[C@H](CCCc1ccccc1)CC(=O)NO)C(C)(C)C |
| 1.82 nM | – | – | – | – | CNC(=O)[C@@H](NC(=O)C(CC(C)C)C(O)C(=O)NO)C(C)(C)C (single isomer, unassigned) |
